The list is not random: actives were taken first. Their share in the collection is about 2.3%.
TPT1 inhibitor – Candida albicans TPT1 enzyme inhibitors, primary screen, biochemical, fluorescence polarization | tRNA 2'-phosphotransferase TPT1 (Candida albicans SC5314) | recombinant caTPT1, FP RNA substrate dephosphorylation | inhibition, % at 5 µM | hit rate 0.81% among 300,000;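 active = inhibition above the mean of all tested compounds plus 3 SD, set per screening campaign, cut at about 24% in these data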
Rpn11 inh – Rpn11 (PSMD14) deubiquitinase inhibitors, primary screen, biochemical, fluorescence polarization, uHTS | 26S proteasome non-ATPase regulatory subunit 14 (Homo sapiens), O00487 | human 26S proteasome, Ub4-pepOG fluorescence polarization; 20S core pre-blocked with epoxomicin | inhibition, % at 20 µM | hit rate 0.59% among 360,000 | AID 588493, 2011;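 active = inhibition at 20 µM, scaled to each plate's controls, above about 33%, limit read from the data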
Target sequence (O00487 whole entry, looked up): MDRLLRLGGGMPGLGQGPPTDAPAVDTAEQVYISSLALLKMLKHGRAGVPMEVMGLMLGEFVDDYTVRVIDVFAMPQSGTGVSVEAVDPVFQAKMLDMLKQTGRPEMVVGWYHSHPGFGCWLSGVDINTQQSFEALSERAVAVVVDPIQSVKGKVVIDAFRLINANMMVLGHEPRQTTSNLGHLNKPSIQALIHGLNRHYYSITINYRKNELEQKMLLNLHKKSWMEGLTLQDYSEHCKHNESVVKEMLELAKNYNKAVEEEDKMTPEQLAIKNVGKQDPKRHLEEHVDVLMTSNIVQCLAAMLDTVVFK
HNF4A DNA FP – change in binding of human HNF4A to DNA, primary screen, biochemical, fluorescence polarization, FITC-DNA; Hepatocyte nuclear factor 4-alpha (Homo sapiens), P41235; 1 h; activity change, % at 10 µM; hit rate 0.3% among 360,000; in the data active = activity change above about 30%, passing the limit was not always enough
CSN deneddyl inh – inhibitors of CSN-mediated cullin deneddylation, primary screen, biochemical, fluorescence polarization, uHTS; Purified CSN, SCF-Nedd8-OG deneddylation; inhibition, % at 12.5 µM; hit rate 0.38% among 360,000;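 active = pattern-corrected inhibition above about 35%, with an unprinted fluorescence ratio check between 0.5 and 1.5, limit read from the data, passing the limit was not always enough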
Target sequence (Q92905 whole entry, looked up, one chain of several): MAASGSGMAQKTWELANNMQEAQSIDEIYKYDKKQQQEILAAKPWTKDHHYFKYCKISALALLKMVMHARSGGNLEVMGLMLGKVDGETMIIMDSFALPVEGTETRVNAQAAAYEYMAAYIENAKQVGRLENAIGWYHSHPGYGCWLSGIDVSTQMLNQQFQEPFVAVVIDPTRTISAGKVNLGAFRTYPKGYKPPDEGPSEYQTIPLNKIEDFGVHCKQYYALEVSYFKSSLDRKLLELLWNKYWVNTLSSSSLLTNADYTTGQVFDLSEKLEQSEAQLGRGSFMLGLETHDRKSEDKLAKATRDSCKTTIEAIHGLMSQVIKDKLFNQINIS
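Schedule: reaction 90 min, room temperature / Assay system: HEK293T-derived human Csn5 enzyme / Input: Csn5 at 0.24 nM final / Measure: inhibition of Csn5 cleavage, % / Control set: substrate-only high control, full reaction low control / Technique: fluorescence polarization of the substrate / Buffer or medium: Tris/NaCl/DTT buffer, pH 7.5 / Reagent: SCFSkp2-Nedd8OG substrate at 10 nM final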
Myeloid diff MLP – induction of myeloid progenitor differentiation, primary screen, cell-based, flow cytometry, MLPCN library; ER-HoxA9 myeloid progenitors, lysozyme-GFP differentiation; calls only at 10 µM; hit rate 1% among 360,000;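 active = normalized GFP-positive differentiation at or above the plate's own cutoff, the solvent-only control mean plus 3 SD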;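 note: cells exposed to compound for four days before flow analysis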
Numbers stand for hits.

What do the screens show for `COC(=O)[C@@]12CCCCN1[C@H](c1ccc(-c3cccc(Cl)c3)c(OC)c1)[C@H]1C(=O)N(C)C(=O)[C@H]12`?
TPT1 inhibitor: inactive; Rpn11 inh: inactive; HNF4A DNA FP: inactive; CSN deneddyl inh: inactive; Myeloid diff MLP: inactive

What do the screens show for `Cc1ccc(/C=c2\sc3nc(-c4cccs4)nn3c2=O)o1`?
TPT1 inhibitor: inactive; Rpn11 inh: inactive; HNF4A DNA FP: inactive; CSN deneddyl inh: 44.0; Myeloid diff MLP: inactive

How did CN(C)NC(=O)C(NC(=O)c1ccccc1)C12CC3CC(CC(C3)C1)C2 (stereo unspecified) do in these assays?
TPT1 inhibitor: inactive; Rpn11 inh: inactive; HNF4A DNA FP: inactive; CSN deneddyl inh: inactive; Myeloid diff MLP: active

Results for O=C(c1cc2ccccc2oc1=O)N(Cc1cccs1)Cc1cccs1 ?
TPT1 inhibitor: inactive; Rpn11 inh: inactive; HNF4A DNA FP: inactive; CSN deneddyl inh: inactive; Myeloid diff MLP: inactive

Results for C=CCCC(=O)N1C[C@@H](CO)[C@@H](NC)C[C@H]1c1ccccc1Br ?
Rpn11 inh: inactive; HNF4A DNA FP: inactive; CSN deneddyl inh: 106.5; Myeloid diff MLP: inactive

Results for CCN(CC)C(=O)Cn1c(=O)c2ccccc2n2c(=S)sc(-c3cccc(C)c3)c12 ?
TPT1 inhibitor: inactive; Rpn11 inh: inactive; HNF4A DNA FP: inactive; CSN deneddyl inh: inactive; Myeloid diff MLP: active

What do the screens show for `CCCCCCCCN1C(=O)[C@H](CC(=O)NCCCCc2ccccc2)C[C@@]2(C(=O)OCC)CCCC=C12`?
HNF4A DNA FP: inactive; CSN deneddyl inh: inactive; Myeloid diff MLP: inactive

What do the screens show for `CCOC(=O)c1c(-c2ccc(OC)cc2)csc1NC(=O)COc1ccc2c(C)cc(=O)oc2c1`?
TPT1 inhibitor: inactive; Rpn11 inh: inactive; HNF4A DNA FP: inactive; CSN deneddyl inh: inactive; Myeloid diff MLP: inactive

How did COc1cc(-c2onc3ccc(Br)cc23)cc(OC)c1OC do in these assays?
TPT1 inhibitor: inactive; Rpn11 inh: inactive; HNF4A DNA FP: 43.0; CSN deneddyl inh: inactive; Myeloid diff MLP: inconclusive

What do the screens show for `Cc1ccc(OCC(O)Cn2c(=N)n(Cc3ccccc3)c3ccccc32)cc1` (stereo unspecified)?
TPT1 inhibitor: inactive; Rpn11 inh: inactive; HNF4A DNA FP: inactive; CSN deneddyl inh: inactive; Myeloid diff MLP: active

How did O=C1C(C2=C(O)c3ccccc3C2=O)=Nc2ccccc21 do in these assays?
TPT1 inhibitor: inactive; Rpn11 inh: inactive; HNF4A DNA FP: inactive; CSN deneddyl inh: inactive; Myeloid diff MLP: active

What do the screens show for `CN1C(=O)N(c2ccccc2)C(Nc2nncs2)C1(C)C` (stereo unspecified)?
TPT1 inhibitor: inactive; Rpn11 inh: inactive; HNF4A DNA FP: inactive; CSN deneddyl inh: inactive; Myeloid diff MLP: active

How did CCN(CC)S(=O)(=O)c1ccc(NC2c3ccccc3C(=O)N2CCN2CCOCC2)cc1 (stereo unspecified) do in these assays?
TPT1 inhibitor: inactive; Rpn11 inh: inactive; HNF4A DNA FP: inactive; CSN deneddyl inh: inactive; Myeloid diff MLP: active

How did CC(Oc1cccc(Cl)c1)C(=O)Nc1ccc(S(=O)(=O)N(C)C2CCN(C)CC2)cc1 (stereo unspecified) do in these assays?
Rpn11 inh: inactive; HNF4A DNA FP: inactive; CSN deneddyl inh: inactive; Myeloid diff MLP: active

What do the screens show for `Cc1nc2ccc(NS(=O)(=O)c3ccc4c(c3)OCCO4)cc2s1`?
TPT1 inhibitor: inactive; Rpn11 inh: inactive; HNF4A DNA FP: inactive; CSN deneddyl inh: inactive; Myeloid diff MLP: active

How did O=C(Nc1ccc(O)c(-c2nc3ccccc3o2)c1)C1(c2ccccc2)CCCC1 do in these assays?
TPT1 inhibitor: inactive; Rpn11 inh: inactive; HNF4A DNA FP: inactive; CSN deneddyl inh: inactive; Myeloid diff MLP: active

What do the screens show for `c1ccc(NC2=Nc3ccccc3CS2)cc1`?
TPT1 inhibitor: inactive; Rpn11 inh: inactive; HNF4A DNA FP: inactive; CSN deneddyl inh: inactive; Myeloid diff MLP: active

How did CC(C)Cn1c(/C=N/Nc2nc3ccccc3[nH]2)nc2ccccc21 do in these assays?
Rpn11 inh: inactive; HNF4A DNA FP: inactive; CSN deneddyl inh: inactive; Myeloid diff MLP: active

How did O=c1c(N=Nc2ccc(O)cc2)c(-c2ccccc2)[nH]n1-c1ccc([N+](=O)[O-])cc1 do in these assays?
TPT1 inhibitor: inactive; Rpn11 inh: inactive; HNF4A DNA FP: inactive; CSN deneddyl inh: inactive; Myeloid diff MLP: active

How did CC1(C)NC(=O)N(CCOCCOc2c(Cl)cc(Cl)cc2Cl)C1=O do in these assays?
TPT1 inhibitor: inactive; Rpn11 inh: inactive; HNF4A DNA FP: inactive; CSN deneddyl inh: inactive; Myeloid diff MLP: inactive

Results for CN(C)S(=O)(=O)c1cccc(NC(=O)c2cccc(NS(=O)(=O)c3ccccc3)c2)c1 ?
TPT1 inhibitor: inactive; Rpn11 inh: inactive; HNF4A DNA FP: inactive; CSN deneddyl inh: inactive; Myeloid diff MLP: inactive

What do the screens show for `Cc1c(C(=O)Nc2nccs2)oc2ccc(F)cc12`?
Rpn11 inh: inactive; HNF4A DNA FP: inactive; CSN deneddyl inh: inactive; Myeloid diff MLP: inactive

Results for CCCCN(C)c1c(C)nc2ccc(C(=O)Nc3cc(-c4ccccc4)ccc3OC)cn12 ?
Rpn11 inh: inactive; HNF4A DNA FP: inactive; CSN deneddyl inh: inactive; Myeloid diff MLP: inactive

Results for O=C1NC(=S)S/C1=C\c1cc(Cl)ccc1Cl ?
Rpn11 inh: inactive; HNF4A DNA FP: inactive; CSN deneddyl inh: inactive; Myeloid diff MLP: inactive

How did CCOc1ccccc1/C=N/NC(=O)C[n+]1ccccc1 do in these assays?
Rpn11 inh: inactive; HNF4A DNA FP: inactive; CSN deneddyl inh: inactive; Myeloid diff MLP: inactive

What do the screens show for `CCN(CC)c1ccc2cc(-c3nc4ccccc4[nH]3)c(=O)oc2c1`?
TPT1 inhibitor: inactive; Rpn11 inh: inactive; HNF4A DNA FP: inactive; CSN deneddyl inh: inactive; Myeloid diff MLP: active

What do the screens show for `COc1ccc(CN2CCN(C(=O)CCC(=O)Nc3nnc(C4CCCCC4)s3)CC2)cc1F`?
TPT1 inhibitor: inactive; Rpn11 inh: inactive; HNF4A DNA FP: inactive; CSN deneddyl inh: inactive; Myeloid diff MLP: active

Results for Cc1sc2nc(CSc3ncn[nH]3)[nH]c(=O)c2c1C ?
TPT1 inhibitor: inactive; Rpn11 inh: inactive; HNF4A DNA FP: inactive; CSN deneddyl inh: inactive; Myeloid diff MLP: inactive

How did OC(c1ccc(F)cc1)c1nc(-c2cc3ccccc3o2)cs1 (stereo unspecified) do in these assays?
Rpn11 inh: inactive; HNF4A DNA FP: inactive; CSN deneddyl inh: inactive; Myeloid diff MLP: inactive

How did Cc1ccc(NCc2nnc(SCC(=O)NNC(=O)Cc3ccccc3)n2C)cc1 do in these assays?
TPT1 inhibitor: inactive; Rpn11 inh: inactive; HNF4A DNA FP: inactive; CSN deneddyl inh: inactive; Myeloid diff MLP: active

What do the screens show for `COc1ccc(C(N)c2csc(Nc3nncc4ccccc34)n2)cc1` (stereo unspecified)?
Rpn11 inh: inactive; HNF4A DNA FP: inactive; CSN deneddyl inh: inactive; Myeloid diff MLP: active

Results for CCOc1ccc(C(=O)O[C@H]2[C@H](Cc3ccccc3)NS(=O)(=O)[C@H]3C[C@@H]4C=C[C@]23O4)cc1 ?
Rpn11 inh: inactive; HNF4A DNA FP: inactive; CSN deneddyl inh: inactive; Myeloid diff MLP: active

How did COC(=O)c1c(NC(=O)CSc2n[nH]c(N)n2)sc(C)c1C do in these assays?
TPT1 inhibitor: inactive; Rpn11 inh: inactive; HNF4A DNA FP: inactive; CSN deneddyl inh: inactive; Myeloid diff MLP: inactive
